We go through seven compounds from ChEMBL document CHEMBL2401663, “(Biphenyl-4-yl)methylammonium chlorides: potent anticonvulsants that modulate Na+ currents” (J Med Chem, 2013).

The structures appear in SMILES notation. Activity calls are given as the source filed them. No cut-off for these calls is given here.

The test system of data set [1] is Mus musculus. The data set is described as follows: Anticonvulsant activity against ip dosed albino CF1 mouse after 0.25 to 4 hrs by maximal electroshock seizure test. In kind it is functional.
The nature of data set [2]: Toxicity in ip dosed albino Sprague-Dawley rat assessed as behavioral toxicity after 0.25 to 4 hrs. In kind it is organism-based. Conditions: in vivo. A digest of the protocol:
(§1)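 Male albino Sprague-Dawley rats dosed ip or orally, scored for behavioral toxicity (neurological impairment). TD50 is in mg/kg, taken at the time of peak effect.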

Data set [3] relates to Rattus norvegicus. The data set is described as follows: Anticonvulsant activity against ip dosed albino Sprague-Dawley rat after […] by maximal electroshock seizure test. In kind it is functional. On the technique in general: Protection in the maximal electroshock model is a classic sign of anticonvulsant action.
Data set [4] in a line: Toxicity in ip dosed albino CF1 mouse after 0.25 to 4 hrs by rotorod test. As to conditions: in vivo. In kind it is organism-based.
Data set [5] concerns Mus musculus. The experiment in a line: Anticonvulsant activity against ip dosed albino CF1 mouse after 1 hr by 6 Hz psychomotor seizure test. It is filed as functional.
A short description of data set [6]: Toxicity in po dosed albino Sprague-Dawley rat assessed as behavioral toxicity after 0.25 to 4 hrs. It is filed as organism-based. Conditions: in vivo. A digest of the protocol:
as §1

Data set [7] concerns Mus musculus. The data set is described as follows: Anticonvulsant activity against ip dosed albino CF1 mouse after 2 hrs by subcutaneous pentylenetetrazol test. In kind it is functional. As to conditions: albino CF1, 2 h.
The test system of data set [8] is Rattus norvegicus. The data set is described as follows: Anticonvulsant activity against po dosed albino Sprague-Dawley rat after 0.25 to 4 hrs by maximal electroshock seizure test. In kind it is functional. A digest of the protocol:
(§2)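 Male albino Sprague-Dawley rats dosed ip or orally under the NIH Anticonvulsant Screening Program, tested by maximal electroshock seizure.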

Data set [9] in a line: Inhibition of Na+ channel in mouse CAD cells assessed as slow inactivation by whole cell voltage clamp technique. In kind it is cell-based. A digest of the protocol: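 CAD cells (Ham's F12/EMEM, 8% FBS, 37 °C, 5% CO2) by whole-cell voltage clamp at room temperature. Na+ channel slow inactivation measured at −50 mV; IC50 is the concentration at which half of the channels reach a slow-inactivated state.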

Data set [10] is described as follows: Toxicity in po dosed albino Sprague-Dawley rat assessed as behavioral toxicity. It is filed as organism-based. As to conditions: in vivo. A digest of the protocol:
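Neurological impairment was scored as behavioral toxicity in male albino Sprague-Dawley rats dosed orally, NIH Anticonvulsant Screening Program. The median impairing dose (TD50, mg/kg) was taken at the time of peak effect.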

The test system of data set [11] is CAD. The experiment in a line: Inhibition of Na+ channel in mouse CAD cells assessed as frequency-dependent inactivation at 10 uM by whole cell voltage clamp technique relative to control. It is filed as cell-based. A digest of the protocol:
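Frequency (use)-dependent inhibition of Na+ currents in CAD cells by whole-cell voltage clamp at room temperature. Current trend and amplitude at 10 μM compared with control.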

Data set [12] relates to CAD. The data set is described as follows: Inhibition of Na+ channel in mouse CAD cells assessed as fast inactivation by whole cell voltage clamp technique. In kind it is cell-based. A digest of the protocol:
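Steady-state fast inactivation in CAD cells by whole-cell voltage clamp at room temperature. Cells held at −80 mV, given 500-ms prepulses from −120 to −10 mV in 10-mV steps, then a 20-ms step to 0 mV. Curves fitted with a single Boltzmann; V1/2 shift compared with 0.1% DMSO by ANOVA and Dunnett's test. Mean ± SEM.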

Data set [13] deals with Mus musculus. The experiment in a line: Anticonvulsant activity against ip dosed albino CF1 mouse after […] by maximal electroshock seizure test. It is filed as functional.
Data set [14] has as its system Mus musculus. The experiment in a line: Anticonvulsant activity against ip dosed albino CF1 mouse after 0.25 to 1 hr by 6 Hz psychomotor seizure test. In kind it is functional.
Data set [15] deals with Rattus norvegicus. The data set is described as follows: Anticonvulsant activity against ip dosed albino Sprague-Dawley rat after 0.25 to 2 hrs by maximal electroshock seizure test. It is filed as functional. A digest of the protocol: as §2
Data set [16] relates to Mus musculus. The experiment in a line: Toxicity in ip dosed albino CF1 mouse after […] by rotorod test. It is filed as organism-based. Conditions: in vivo. For orientation: The rotarod test checks motor coordination on a turning rod.
Data set [17] relates to Mus musculus. The data set is described as follows: Anticonvulsant activity against ip dosed albino CF1 mouse after […] by subcutaneous pentylenetetrazol test. In kind it is functional.
The test system of data set [18] is Rattus norvegicus. The data set is described as follows: Anticonvulsant activity against po dosed albino Sprague-Dawley rat […] by maximal electroshock seizure test. In kind it is functional. A digest of the protocol: as §2
For data set [19], the system named is Mus musculus. The data set is described as follows: Anticonvulsant activity against ip dosed albino CF1 mouse after 1 hr by maximal electroshock seizure test. In kind it is functional.
Data set [20] deals with Rattus norvegicus. The data set is described as follows: Anticonvulsant activity against po dosed albino Sprague-Dawley rat after 5 hrs by maximal electroshock seizure test. It is filed as functional. A digest of the protocol:
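Male albino Sprague-Dawley rats given compound orally under the NIH Anticonvulsant Screening Program, then challenged by maximal electroshock.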

Broadly, the ED50 is the dose at which the effect has come halfway, by size or by number of responders. By TD50 is commonly meant the dose at which the toxic effect under study appears in half of the subjects. Regarding `Cl.NCc1ccc(-c2cccc(F)c2)cc1`, the ED50 with Mus musculus [1] was greater than 50 mg/kg; in the data set with Rattus norvegicus [3], 65 mg/kg; in the data set on Mus musculus [5] it was 50 mg/kg; in the data set with Mus musculus [7] it was 50 mg/kg; in the data set on Rattus norvegicus [8], greater than 30 mg/kg. Also, the TD50 was greater than 65 mg/kg in [2], greater than 100 mg/kg in [4] and greater than 30 mg/kg in data set [6].

In general, IC50 refers to the concentration at which inhibition is half-maximal. `COC[C@@H](NC(C)=O)C(=O)NCc1ccccc1` [LACOSAMIDE]: the IC50 in data set [9] was found to be 85 µM. Also, the TD50 in [10] is greater than 500 mg/kg.

In the case of `NCc1ccc(OCc2cccc(F)c2)cc1`, the IC50 in data set [9] was found to be 2.1 µM. The inhibition result in the data set with CAD [11] and in the data set with CAD [12] was “Active” in each case.

Consider `CCCC(CCC)C(=O)O` [VALPROIC ACID], for which, in the data set on Mus musculus [13], the ED50 came out at 270 mg/kg.

For the compound `Cl.NCc1ccc(-c2ccccc2OC(F)(F)F)cc1`, the ED50 in the data set with Mus musculus [14] is less than 50 mg/kg; in the data set with Rattus norvegicus [15], less than 30 mg/kg; with Mus musculus [13] it was 40 mg/kg; in the data set with Rattus norvegicus [8], greater than 30 mg/kg; with Mus musculus [17], greater than 120 mg/kg. In addition, the results for the TD50 (in data set [2]; in [6]; with Mus musculus [16]) were greater than 30 mg/kg, greater than 30 mg/kg and 72 mg/kg, respectively.

For the compound `O=C1NC(=O)C(c2ccccc2)(c2ccccc2)N1` [PHENYTOIN], the 50% effect level with Rattus norvegicus [18] (ED50) was put at a dose of 30 mg/kg.

For the compound `CCC1(c2ccccc2)C(=O)NC(=O)NC1=O` [PHENOBARBITAL], the ED50 with Mus musculus [19] was found to be 22 mg/kg; with Rattus norvegicus [20] it was 9.1 mg/kg.
